Compound activity from PubChem.
DAGLB inhibitor: DAGLB lipase inhibitors, primary screen, biochemical, fluorescence, HTS. Diacylglycerol lipase-beta (Homo sapiens), Q8NCG7. inhibition, % at 5.17 µM. actives 0.059% (n = 340,000). HEK293T DAGLB membrane lysate, EnzChek fluorogenic substrate. AID 504411, 2011; in the data active means inhibition above about 34%;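 further: 0% = enzyme with vehicle and 100% = wells lacking enzyme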
iPSC survival up: enhancers of single-cell hiPSC survival, primary screen, ATPlite luminescence; 100% = ROCK inhibitor wells, 0% = DMSO; survival enhancement, % at 20 µM; actives 0.044% (n = 360,000); AID 602274, 2012; in the data active means survival enhancement above about 18%;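 further: cells exposed to compounds for 16 hours before the ATP read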
SKN-1 block: suppressors of acrylamide-induced Pgst-4::GFP reporter in worms, primary screen, SKN-1 inhibitor project, whole organism, uHTS, GFP/RFP fluorescence ratio, strain VP596; C. elegans VP596 Pgst-4::GFP/RFP ratio, 24 h; inhibition, % at 21.8 µM; actives 0.49% (n = 360,000); AID 624304, 2012;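 active means interference check ratio from 0.5 to 1.5 plus GFP to RFP signal ratio inhibition reaching or exceeding a fixed threshold, cut at about 30% in these data, passing the limit was not always enough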
FAS TE block: FAS thioesterase domain inhibitors, primary screen, biochemical, fluorescence intensity, uHTS. AID 602261, 2012. Fatty acid synthase (Homo sapiens), P49327. actives 0.67% (n = 360,000). inhibition, % at 15 µM. recombinant FAS-TE, OMFH fluorogenic substrate, fluorescence endpoint;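 active means compounds whose normalised, plate-corrected inhibition of enzyme fluorescence in the single-dose primary screen is 50% or more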;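 further: 0% = DMSO with enzyme and 100% = substrate without enzyme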
MT1-MMP act inh: blockers of MT1-MMP proenzyme processing, primary screen, HT1080 RFP-PRO-GFP cells, GFP/RFP fluorescence; actives 0.061% (n = 360,000); GFP/RFP ratio fluorescence, overnight; percent of plate control window, DMSO zero; GFP/RFP ratio change, % at 20 µM;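 active means GFP/RFP ratio change of at least 30% with cell ATP level not reduced by more than half and red fluorescence within 50% of control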
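Compound: 20 µM single dose, 1% DMSO / System: HT1080 RFP-PRO-GFP cells / Controls: DMSO and RFP-L50D-GFP cell wells / Read-out basis: GFP/RFP fluorescence ratio / Schedule: overnight compound exposure at 37 °C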
Numbers without * were called inactive; / = not tested or not shown. Hits are enriched below; roughly 1.3% of the tested compounds scored in any of these assays.

SMILES | DAGLB inhibitor | iPSC survival up | SKN-1 block | FAS TE block | MT1-MMP act inh
Cc1cc(C)c(-n2c(O)c(/C=N/N3CCCCC3c3cccnc3)c(=O)[nH]c2=O)c(C)c1 (stereo unspecified) | 1 | 2 | 6 | -5 | -19
ClCCNc1nc2ccc(Cl)cc2[nH]1 | -1 | -1 | 10 | -4 | 5
C(#CCN1CCCCC1)CN1CCCCC1 | / | 1 | 10 | -3 | 4
O=c1[nH]c(O)c(N=Nc2cc([N+](=O)[O-])ccc2O)c(=O)[nH]1 | 8 | -2 | 50* | 3 | 58
C=CCn1c(O)c(C(C)=NCCCN(C)C)c(=O)[nH]c1=O | 0 | 0 | -7 | -4 | 2
O=[N+]([O-])c1ccc(N(CCO)CCO)c2c1no[n+]2[O-] | -17 | -6 | 47* | -41 | /
COc1nc(NC(C)C)nc(NC(C)C)n1 | 2 | -3 | 13 | -4 | -5
C/C(=C\c1ccc(N(C)C)cc1)[N+](=O)[O-] | 1 | 1 | 42* | -4 | -17
CN1CC=C2C(C#N)=C(N)C(C#N)(C#N)C(c3ccncc3)C2C1 (stereo unspecified) | -4 | -1 | 40* | -31 | -34
CNc1cc(Cl)c2nonc2c1[N+](=O)[O-] | -6 | 48* | -4 | 35 | 3
O=C(Nc1ccc(Cl)c(Cl)c1)c1ccco1 | -5 | 0 | 42* | 6 | 1
Cc1cc([N+](=O)[O-])c(Cl)cc1NC(=O)C(C)C | 2 | -2 | 13 | 2 | 2
CC(=O)c1ccc2c(c1)C1C(Cl)C(Sc3ccccc3[N+](=O)[O-])CC1C(c1ccccc1[N+](=O)[O-])N2 (stereo unspecified) | 7 | 3 | 42* | 16 | -12
CC1=C(C/C(C)=C/c2ccccc2)/C(=C/CO)[C@H](O)[C@](C)(O)C12CC2 | -9 | -2 | -4 | 10 | 0
C=CCNC(=S)Nc1ccc(OC(=O)Nc2ccc(Cl)c(Cl)c2)cc1 | -6 | -1 | 3 | 21 | 1
CC(C)(C)n1c(O)c(C=Nc2ccc3c(c2)CCC3)c(=O)[nH]c1=O | 0 | 4 | 27* | 0 | -6
COCCCn1c(N)c(C(=O)OCCOC)c2nc3ccccc3nc21 | -4 | 1 | -5 | -4 | 1
CN(C)c1ccc(C(=O)c2ccc(N(C)C)cc2)cc1 | 0 | -2 | 42* | 8 | -7
CC1=CC2OC3CC4OC(=O)C=CC=CC(C(C)O)OCC(O)C5(C)OC5C(=O)OCC2(CC1O)C4(C)C31CO1 (stereo unspecified) | -4 | -2 | 40* | -5 | -46
CC(C)NS(=O)(=O)c1ccc(OCC(=O)N2CCN(Cc3ccc4c(c3)OCO4)CC2)c(Cl)c1 | 1 | -1 | -10 | 50* | 3
CCCCn1c(O)c(/C=N/NC(=O)c2ccncc2)c(=O)[nH]c1=S | 7 | 0 | 16 | 32 | -2
Cc1ccsc1/C=C1\C(=O)NC(=S)N(C)C1=O | 4 | -1 | 40* | -6 | 9
CC(C)N(C(=O)CCl)c1ccccc1 | 3 | -4 | 5 | -2 | 0
CN1C(=O)C(=Cc2cn(CC(=O)N3CCCCC3)c3ccccc23)C(=O)N(C)C1=O | 0 | 0 | 41* | -10 | -3
CC1(C)OC(c2ccccc2)=C/C(=C/C=C2C(=O)NC(=O)NC2=O)O1 | -12 | 0 | 46* | -11 | -126
SMILES | DAGLB inhibitor | iPSC survival up | SKN-1 block | FAS TE block | MT1-MMP act inh
CC(C)c1ccc(-n2c(O)c(C=NC(CCS(C)=O)C(=O)O)c(=O)[nH]c2=S)cc1 (stereo unspecified) | 1 | 0 | 13 | -2 | 6
CC(O)C1C=CC=CC(=O)OC2CC3OC4C5OC5(C)C(O)CC4(COC(=O)C(O)C(C)CCO1)C2(C)C31CO1 (stereo unspecified) | 1 | -4 | 16 | -6 | -44
C=C1C(=O)OC2CC(C)C3C=CC(=O)C3(C)C(O)C12 (stereo unspecified) | 2 | 50* | -11 | 2 | -11
O=c1[nH]c(=O)n(-c2cccc3ccccc23)c(O)c1/C=N/N1CCCCCC1 | 0 | -1 | -11 | -2 | -2
CC(C)COC(=O)N1Cc2ccccc2-n2nncc2C1 | -1 | 4 | 4 | -5 | -1
O=C(/C=C/c1c[nH]c2ccccc12)c1c(O)n(CCc2ccccc2)c(=O)[nH]c1=O | / | -1 | 40* | -8 | -129
CCOC(=O)c1c(N)n(CCCOC(=O)c2ccco2)c2nc3ccccc3nc12 | -1 | -4 | 35* | -1 | 4
CN(C)c1ccc(/C=C/[N+](=O)[O-])cc1 | 3 | -3 | 40* | -11 | 3
Cn1c(O)c(/C=N/NC(=O)c2ccncc2)c(=O)[nH]c1=S | / | -1 | 42* | 2 | 10
C=C1C[C@]2(O)[C@@]3(C)CCC(=O)C(C)(C)C3=C(O)C(=O)[C@@]2(C)[C@@H]2C(=O)O[C@@](C)(C(=O)OC)C(=O)[C@@]12C | 1 | -1 | -1 | 0 | 0
CC(=O)c1ccc2c(c1)C1C(Cl)C(Sc3ccccc3[N+](=O)[O-])CC1C(c1ccccc1)N2 (stereo unspecified) | 5 | 2 | -4 | 16 | 6
OC(CN1CCCCC1)c1c[nH]c2ccccc12 (stereo unspecified) | -1 | -1 | 11 | -4 | -6
O=C1NC(=S)N(C2CC2)C(=O)/C1=C/c1ccc2c(c1)CCN2CCCCl | 4 | -2 | 41* | -2 | -3
CN1/C(=C\C=C2C(=O)NC(=O)NC2=O)C(C)(C)c2ccccc21 | -28 | 0 | 0 | -47 | -136
CCn1c(O)c(C=Nc2ccc(S(N)(=O)=O)cc2)c(=O)n(CC)c1=S | 3 | -2 | 4 | -1 | 22
COc1cc(N2CCOCC2)ccc1/C=C1\C(=O)NC(=O)N(Cc2ccc3c(c2)OCO3)C1=O | 6 | 2 | 41* | -2 | -22
CCn1c(O)c(C=NCc2cccs2)c(=O)[nH]c1=O | 6 | 4 | 20 | -6 | 0
CN1C(=O)/C(=C/c2ccc(N3CCCCCC3)o2)C(=O)NC1=S | 3 | -1 | 24 | -7 | -132
CN1C(=O)/C(=C\c2ccc(N3CCCCC3)o2)C(=O)NC1=S | -1 | 0 | 33* | -8 | -208
CN1CCN(c2ccc([N+](=O)[O-])c3no[n+]([O-])c23)CC1 | -34 | -1 | -14 | -12 | -216
O=[N+]([O-])c1ccc(Nc2ccccc2)cc1 | 0 | -2 | 51* | 10 | 2
CN(C)c1ccc(C=C2C(=O)NC(=O)NC2=O)cc1 | 0 | 0 | 13 | -6 | 0
